The nature of experiment [1]: Antifungal activity against Madurella mycetomatis isolate 83 by XTT assay. It is filed as functional. A digest of the protocol:
(§1)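 Ketoconazole, caspofungin and anidulafungin diluted in DMSO, micafungin in normal saline. Viability read by XTT reduction. MIC is the first concentration giving >80% spectrophotometric reduction. Done independently in triplicate.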
(In general: Tetrazolium assays rely on reduction of a dye to a coloured formazan, in cell work by metabolically active cells.)

Experiment [2] can be described thus: Antifungal activity against Madurella mycetomatis isolate 43 by XTT assay. In kind it is functional. In a few lines:
as §1

A short description of experiment [3]: Antifungal activity against Madurella mycetomatis isolate 45 by XTT assay. It is filed as functional. In a few lines: as §1
Experiment [4] can be described thus: Antifungal activity against Madurella mycetomatis isolate 54 by XTT assay. In kind it is functional. A digest of the protocol:
as §1

Experiment [5] is described as follows: Antifungal activity against Madurella mycetomatis isolate 41 by XTT assay. In kind it is functional. In a few lines: as §1
Experiment [6] in a line: Antifungal activity against Madurella mycetomatis isolate 68 by XTT assay. It is filed as functional. In a few lines: as §1
Experiment [7] can be described thus: Antifungal activity against Madurella mycetomatis isolate 35 by XTT assay. In kind it is functional. A digest of the protocol:
as §1

A short description of experiment [8]: Antifungal activity against Madurella mycetomatis isolate 31 by XTT assay. In kind it is functional. In a few lines:
as §1

The nature of experiment [9]: Antifungal activity against Madurella mycetomatis isolate 50 by XTT assay. It is filed as functional. A digest of the protocol:
as §1

The nature of experiment [10]: Antifungal activity against Madurella mycetomatis isolate 36 by XTT assay. It is filed as functional. A digest of the protocol: as §1
The nature of experiment [11]: Antifungal activity against Madurella mycetomatis isolate 46 by XTT assay. In kind it is functional. A digest of the protocol:
as §1

Experiment [12] is described as follows: Antifungal activity against Madurella mycetomatis isolate 73 by XTT assay. In kind it is functional. A digest of the protocol: as §1
The nature of experiment [13]: Antifungal activity against Madurella mycetomatis isolate 55 by XTT assay. It is filed as functional. In a few lines: as §1
Experiment [14] can be described thus: Antifungal activity against Madurella mycetomatis isolate 49 by XTT assay. In kind it is functional. A digest of the protocol: as §1
A short description of experiment [15]: Antifungal activity against Madurella mycetomatis isolate 64 by XTT assay. In kind it is functional. In a few lines: as §1
Experiment [16] can be described thus: Antifungal activity against Madurella mycetomatis isolate 52 by XTT assay. In kind it is functional. A digest of the protocol:
as §1

Experiment [17] is described as follows: Antifungal activity against Madurella mycetomatis isolate 39 by XTT assay. It is filed as functional. A digest of the protocol:
as §1

The subject of experiment [18] is Madurella mycetomatis. Nature of the experiment: Inhibition of beta-1,3-D-glucan synthesis in Madurella mycetomatis isolate 55 after 7 days by […] assay. It is filed as functional. A digest of the protocol: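 A hyphal suspension in RPMI was exposed to drug in tubes for 7 days at 37°C. Mycelium was freeze-dried, taken up in 1 M NaOH, probe-sonicated for 15 s and held at 52°C for 30 min. Glucan was measured by aniline blue fluorescence with curdlan as standard, then scaled to viable cells from XTT relative to growth control. Results are means with standard deviation.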

Experiment [19] relates to Aspergillus fumigatus. Nature of the experiment: Antifungal activity against Aspergillus fumigatus ATCC 204305 by XTT assay. It is filed as functional. To be noted: for minimal effective concentration: read-out: MEC. In a few lines:
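XTT viability assay in RPMI, run independently in triplicate, with a conidial inoculum. Twofold dilutions from 0.007 to 128 mg/liter for echinocandins and 0.016 to 16 mg/liter for KTZ. Drugs dissolved in DMSO, except micafungin in normal saline. MIC is the first concentration giving more than 80% spectrophotometric reduction. MEC is the first concentration with altered growth.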

Experiment [20] deals with Aspergillus fumigatus. Nature of the experiment: Inhibition of beta-1,3-D-glucan synthesis in Aspergillus fumigatus ATCC 204305 after 48 hrs by […] assay. It is filed as functional, organism-based. A digest of the protocol:
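A conidial suspension in RPMI was exposed to drug in tubes for 48 h. Mycelium was freeze-dried, taken up in 1 M NaOH, probe-sonicated for 15 s and held at 52°C for 30 min. Glucan was measured by aniline blue fluorescence with curdlan as standard, then corrected to viable cells by XTT. Results are means with standard deviation.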

Converted amounts (≈) assume the structure as drawn. The source made the active and inactive calls. The rule behind the calls is not given here. Numbered stars: 1 amine (or outer) side, 2 acyl side, 3 side chain; on linkers, the order of the positions; unused ones are H or OH. Bridge positions count the residues as written; N and C are the ends. Square brackets hold non-standard residues; d marks the D form. Peptide text beside a SMILES is read from it. * marks the point of attachment. hTyr(3S-OH,4S-OH,3'-OSO3H) = N[C@H](C(=O)O)[C@H](O)[C@@H](O)c1ccc(O)c(OS(=O)(=O)O)c1; pTerphenylCO(4''-OnC5H11) = CCCCCOc1ccc(-c2ccc(-c3ccc(C(=O)*)cc3)cc2)cc1; Orn(4R-OH,5R-OH) = O=C([C@H](C[C@@H](O)[C@@H](O)N[*:3])N[*:1])[*:2]; hTyr(3S-OH,4S-OH) = N[C@H](C(=O)O)[C@H](O)[C@@H](O)c1ccc(O)cc1; Pro(3S-OH,4S-Me) = C[C@H]1CN[C@H](C(=O)O)[C@H]1O; X1 = CCCCCOc1ccc(-c2cc(-c3ccc(C(=O)*)cc3)no2)cc1; Gln(3R-OH) = NC(=O)C[C@@H](O)[C@H](N)C(=O)O; Hyp = O=C(O)[C@@H]1C[C@@H](O)CN1

The term MIC denotes the lowest concentration that inhibits growth of the organism.

On to `CC(=O)N1CCN(c2ccc(OCC3COC(Cn4ccnc4)(c4ccc(Cl)cc4Cl)O3)cc2)CC1` (configuration not stated), for which the MIC amounted to 0.125 µg/mL (≈ 0.235 µM) in experiment [1]; 0.063 µg/mL (≈ 0.119 µM) in [2]; 0.25 µg/mL (≈ 0.47 µM) in [3]; 0.031 µg/mL (≈ 0.0583 µM) in [4]; 0.125 µg/mL (≈ 0.235 µM) in experiment [5]; 0.125 µg/mL (≈ 0.235 µM) in experiment [6]. In addition, the minimal inhibitory concentration (MIC) was 1 µg/mL (≈ 1.88 µM) in experiment [7]; 0.063 µg/mL (≈ 0.119 µM) in experiment [8]; 0.063 µg/mL (≈ 0.119 µM) in experiment [9]; 0.063 µg/mL (≈ 0.119 µM) in experiment [10]; 0.016 µg/mL (≈ 0.0301 µM) in [11]; 0.063 µg/mL (≈ 0.119 µM) in experiment [12]. Also, the MIC in [13] came to 0.25 µg/mL (≈ 0.47 µM); in experiment [14] it was 0.031 µg/mL (≈ 0.0583 µM); in [15] it was 0.063 µg/mL (≈ 0.119 µM); in experiment [16], 0.25 µg/mL (≈ 0.47 µM); in experiment [17], 0.031 µg/mL (≈ 0.0583 µM).

Take `CCCCCOc1ccc(-c2ccc(-c3ccc(C(=O)N[C@H]4C[C@@H](O)[C@@H](O)NC(=O)[C@@H]5[C@@H](O)[C@@H](C)CN5C(=O)[C@H]([C@@H](C)O)NC(=O)[C@H]([C@H](O)[C@@H](O)c5ccc(O)cc5)NC(=O)[C@@H]5C[C@@H](O)CN5C(=O)[C@H]([C@@H](C)O)NC4=O)cc3)cc2)cc1` [ANIDULAFUNGIN] ({pTerphenylCO(4''-OnC5H11)}-[Orn(4R-OH,5R-OH)]T[Hyp][hTyr(3S-OH,4S-OH)]T[Pro(3S-OH,4S-Me)]; lactam 1-C): the MIC is more than 128 µg/mL in [1]; more than 128 µg/mL in [2]; more than 128 µg/mL in experiment [3]; more than 128 µg/mL in experiment [4]; 0.5 µg/mL (≈ 0.438 µM) in [5]; more than 128 µg/mL in experiment [6]. Also, the minimal inhibitory concentration (MIC) in [7], in experiment [8], in [9], in [10], in [11] and in experiment [12] was more than 128 µg/mL in each case. The minimum inhibitory concentration (MIC) in experiment [13], in experiment [14], in experiment [19], in experiment [15], in experiment [16] and in experiment [17] was more than 128 µg/mL throughout. Also, the inhibition result in [18] and in [20] was “inactive” each time. Also, in experiment [19], the minimal effective concentration is less than 0.007 µg/mL.

For `CC[C@H](C)C[C@H](C)CCCCCCCCC(=O)N[C@H]1C[C@@H](O)[C@@H](NCCN)NC(=O)[C@@H]2[C@@H](O)CCN2C(=O)[C@H]([C@H](O)CCN)NC(=O)[C@H]([C@H](O)[C@@H](O)c2ccc(O)cc2)NC(=O)[C@@H]2C[C@@H](O)CN2C(=O)[C@H]([C@@H](C)O)NC1=O` [CASPOFUNGIN], the minimal inhibitory concentration (MIC) in experiment [1] was 128 µg/mL (≈ 117 µM); in experiment [2], 128 µg/mL (≈ 117 µM); in experiment [3] it was 64 µg/mL (≈ 58.5 µM); in experiment [4] it was 64 µg/mL (≈ 58.5 µM); in [5], 16 µg/mL (≈ 14.6 µM); in [6] it was 64 µg/mL (≈ 58.5 µM). The minimum inhibitory concentration (MIC) was 128 µg/mL (≈ 117 µM) in experiment [7]; 64 µg/mL (≈ 58.5 µM) in experiment [8]; 128 µg/mL (≈ 117 µM) in experiment [9]; 128 µg/mL (≈ 117 µM) in experiment [10]; 64 µg/mL (≈ 58.5 µM) in experiment [11]; 64 µg/mL (≈ 58.5 µM) in experiment [12]. The minimal inhibitory concentration (MIC) came to 128 µg/mL (≈ 117 µM) in experiment [13]; 32 µg/mL (≈ 29.3 µM) in experiment [14]; 128 µg/mL (≈ 117 µM) in experiment [19]; 64 µg/mL (≈ 58.5 µM) in experiment [15]; 128 µg/mL (≈ 117 µM) in [16]; 64 µg/mL (≈ 58.5 µM) in [17]. Moreover, the inhibition result in experiment [18] was “inactive”. Besides, the minimal effective concentration in experiment [19] came to 0.125 µg/mL.

Regarding `CCCCCOc1ccc(-c2cc(-c3ccc(C(=O)N[C@H]4C[C@@H](O)[C@@H](O)NC(=O)[C@@H]5[C@@H](O)[C@@H](C)CN5C(=O)[C@H]([C@H](O)CC(N)=O)NC(=O)[C@H]([C@H](O)[C@@H](O)c5ccc(O)c(OS(=O)(=O)O)c5)NC(=O)[C@@H]5C[C@@H](O)CN5C(=O)[C@H]([C@@H](C)O)NC4=O)cc3)no2)cc1` [MICAFUNGIN] (X1-[Orn(4R-OH,5R-OH)]T[Hyp][hTyr(3S-OH,4S-OH,3'-OSO3H)][Gln(3R-OH)][Pro(3S-OH,4S-Me)]; lactam 1-C), the minimum inhibitory concentration (MIC) is 128 µg/mL (≈ 101 µM) in [1]; 128 µg/mL (≈ 101 µM) in [2]; more than 128 µg/mL in experiment [3]; more than 128 µg/mL in experiment [4]; 8 µg/mL (≈ 6.3 µM) in [5]; more than 128 µg/mL in experiment [6]. Also, the minimum inhibitory concentration (MIC) in experiment [7], in [8], in experiment [9], in experiment [10], in experiment [11] and in experiment [12] was more than 128 µg/mL in each case. Besides, the minimum inhibitory concentration (MIC) in [13], in [14], in experiment [15], in [16] and in experiment [17] was more than 128 µg/mL throughout. Moreover, the inhibition result in [18] and in experiment [20] was “inactive” throughout.

The values are drawn from ChEMBL document CHEMBL1671690, “Madurella mycetomatis is not susceptible to the echinocandin class of antifungal agents” (2010).
